Laboratory results reported in ChEMBL document CHEMBL5058577, “EUbOPEN Chemogenomics Library 2 (Multiplex)” (2022).

Tested on: HEK-293T
Test: Multiplex assay against HEK293T
Format: toxicity, cell-based
Details: human
Procedure, shortened: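 Compound was added to live cells that had been stained at seeding with Hoechst33342, BioTracker Green Microtubule Cytoskeleton Dye, MitoTracker Red and Annexin V Alexa Fluor 680, and imaging followed on a CQ1 microscope at 37°C and 5% CO2. CellPathfinder machine-learning gating divided cells into Hoechst high-intensity objects or normal cells, normal cells into healthy, pyknosed or fragmented nuclei, and pyknosed cells into mitotic or apoptotic. Tubulin, mitochondrial-mass and membrane-permeability phenotypes are per cents of healthy-nucleus cells.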

[1] = 12 h, 1 µM, compound concentration 1 uM, replicate 1
[2] = 12 h, 1 µM, compound concentration 1 uM, replicate 2
[3] = 12 h, 10 µM, compound concentration 10 uM, replicate 1
[4] = 12 h, 10 µM, compound concentration 10 uM, replicate 2
[5] = 24 h, 1 µM, compound concentration 1 uM, replicate 1
[6] = 24 h, 1 µM, compound concentration 1 uM, replicate 2
[7] = 24 h, 10 µM, compound concentration 10 uM, replicate 1
[8] = 24 h, 10 µM, compound concentration 10 uM, replicate 2
[9] = 48 h, 1 µM, compound concentration 1 uM, replicate 1
[10] = 48 h, 1 µM, compound concentration 1 uM, replicate 2
[11] = 48 h, 10 µM, compound concentration 10 uM, replicate 1
[12] = 48 h, 10 µM, compound concentration 10 uM, replicate 2

## CN(C)C(=O)Cn1cc(-c2ccc(-c3nnc4ccccn34)cc2)cn1
[1]
  Population Apoptotic (%): 31%
  Population Fragmented Nuclei (%): 7%
  Population Healthy Nuclei (%): 80%
  Population Hoechst High Intensity Objects (%): 9%
  Population Membrane Permeable-Phenotype (%): 0%
  Population Mitochondria Different-Phenotype (%): 40%
  Population Mitotic Cells (%): 68%
  Population Normal (%): 90%
  Population Pyknosed Nuclei (%): 11%
  Population Tubulin-Different-Phenotype (%): 32%
  Total Cell Count: 432
[2]
  Population Apoptotic (%): 43%
  Population Healthy Nuclei (%): 79%
  Population Hoechst High Intensity Objects (%): 10%
  Population Mitochondria Different-Phenotype (%): 59%
  Population Mitotic Cells (%): 56%
  Population Normal (%): 89%
  Population Pyknosed Nuclei (%): 12%
  Population Tubulin-Different-Phenotype (%): 27%
  Total Cell Count: 337
[3]
  Population Apoptotic (%): 32%
  Population Fragmented Nuclei (%): 9%
  Population Healthy Nuclei (%): 76%
  Population Hoechst High Intensity Objects (%): 7%
  Population Membrane Permeable-Phenotype (%): 0%
  Population Mitochondria Different-Phenotype (%): 61%
  Population Mitotic Cells (%): 67%
  Population Normal (%): 92%
  Population Pyknosed Nuclei (%): 14%
  Population Tubulin-Different-Phenotype (%): 42%
  Total Cell Count: 427
[4]
  Population Apoptotic (%): 51%
  Population Fragmented Nuclei (%): 7%
  Population Healthy Nuclei (%): 80%
  Population Hoechst High Intensity Objects (%): 8%
  Population Mitochondria Different-Phenotype (%): 55%
  Population Mitotic Cells (%): 48%
  Population Normal (%): 91%
  Population Pyknosed Nuclei (%): 12%
  Population Tubulin-Different-Phenotype (%): 18%
  Total Cell Count: 356
[5]
  Population Apoptotic (%): 27%
  Population Fragmented Nuclei (%): 10%
  Population Healthy Nuclei (%): 77%
  Population Hoechst High Intensity Objects (%): 6%
  Population Membrane Permeable-Phenotype (%): 0%
  Population Mitochondria Different-Phenotype (%): 28%
  Population Mitotic Cells (%): 72%
  Population Normal (%): 93%
  Population Pyknosed Nuclei (%): 12%
  Population Tubulin-Different-Phenotype (%): 22%
  Total Cell Count: 595
[6]
  Population Apoptotic (%): 46%
  Population Fragmented Nuclei (%): 9%
  Population Healthy Nuclei (%): 82%
  Population Hoechst High Intensity Objects (%): 7%
  Population Mitochondria Different-Phenotype (%): 44%
  Population Mitotic Cells (%): 53%
  Population Normal (%): 92%
  Population Pyknosed Nuclei (%): 7%
  Population Tubulin-Different-Phenotype (%): 18%
  Total Cell Count: 447
[7]
  Population Apoptotic (%): 35%
  Population Fragmented Nuclei (%): 7%
  Population Healthy Nuclei (%): 78%
  Population Hoechst High Intensity Objects (%): 4%
  Population Membrane Permeable-Phenotype (%): 0%
  Population Mitochondria Different-Phenotype (%): 44%
  Population Mitotic Cells (%): 64%
  Population Normal (%): 95%
  Population Pyknosed Nuclei (%): 13%
  Population Tubulin-Different-Phenotype (%): 27%
  Total Cell Count: 506
[8]
  Population Apoptotic (%): 61%
  Population Fragmented Nuclei (%): 13%
  Population Healthy Nuclei (%): 79%
  Population Hoechst High Intensity Objects (%): 7%
  Population Mitochondria Different-Phenotype (%): 39%
  Population Mitotic Cells (%): 38%
  Population Normal (%): 92%
  Population Pyknosed Nuclei (%): 7%
  Population Tubulin-Different-Phenotype (%): 11%
  Total Cell Count: 425
[9]
  Population Apoptotic (%): 18%
  Population Fragmented Nuclei (%): 11%
  Population Healthy Nuclei (%): 81%
  Population Hoechst High Intensity Objects (%): 3%
  Population Membrane Permeable-Phenotype (%): 0%
  Population Mitochondria Different-Phenotype (%): 20%
  Population Mitotic Cells (%): 81%
  Population Normal (%): 96%
  Population Pyknosed Nuclei (%): 6%
  Population Tubulin-Different-Phenotype (%): 13%
  Total Cell Count: 946
[10]
  Population Apoptotic (%): 32%
  Population Healthy Nuclei (%): 80%
  Population Hoechst High Intensity Objects (%): 4%
  Population Mitochondria Different-Phenotype (%): 22%
  Population Mitotic Cells (%): 67%
  Population Normal (%): 95%
  Population Pyknosed Nuclei (%): 7%
  Population Tubulin-Different-Phenotype (%): 12%
  Total Cell Count: 572
[11]
  Population Apoptotic (%): 30%
  Population Fragmented Nuclei (%): 18%
  Population Healthy Nuclei (%): 74%
  Population Hoechst High Intensity Objects (%): 5%
  Population Membrane Permeable-Phenotype (%): 0%
  Population Mitochondria Different-Phenotype (%): 24%
  Population Mitotic Cells (%): 69%
  Population Normal (%): 94%
  Population Pyknosed Nuclei (%): 6%
  Population Tubulin-Different-Phenotype (%): 14%
  Total Cell Count: 753
[12]
  Population Apoptotic (%): 37%
  Population Fragmented Nuclei (%): 14%
  Population Healthy Nuclei (%): 79%
  Population Hoechst High Intensity Objects (%): 2%
  Population Mitochondria Different-Phenotype (%): 27%
  Population Mitotic Cells (%): 62%
  Population Normal (%): 97%
  Population Pyknosed Nuclei (%): 5%
  Population Tubulin-Different-Phenotype (%): 12%
  Total Cell Count: 616
